Activity calls are given as the source filed them. No cut-off for these calls is given here.
What was measured:
A549 [1] = test: Drug uptake in human A549 cells at 30 uM after 8 hrs using MTBSTFA by LC/MS/MS analysis; assay type: ADME, cell-based; details: a549, 8 h
Summary of the method: (§1)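 A549 cells, plated at 1.3 × 10^5 per well, dosed for 8 h, PBS-washed, trypsinized, counted by trypan blue, then pellets PBS-washed and frozen at −80°C. Lysate was derivatized with MTBSTFA to tetra-silyl bisphosphonate for 1 h, cooled, diluted 1:5 in acetonitrile, and analysed by LC-MS-MS (C18, isocratic acetonitrile/water 70:30, 0.1% formic acid, 0.2 mL/min). Detection was qualitative.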

A549 [2] = test: Cell cycle arrest in human A549 cells assessed as accumulation of cells in G2 phase after 24 hrs measured using propidium iodide staining by FACS analysis; assay type: functional, cell-based
A549 [3] = test: Antiproliferative activity against human A549 cells after 48 hrs by MTS assay; assay type: functional, cell-based; details: A549, 48 h
Summary of the method: (§2)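 A549 cells were seeded at 1.5 × 10^3 per well, adhered overnight, and treated over 0.2–300 μM (final 1% DMSO). After treatment, MTS was added for 40 min–2 h and A490 read. Absorbance was converted to percent of vehicle control, and IC50 was obtained by nonlinear dose-response fit.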

A549 [4] = test: Anticancer activity in human A549 cells assessed as decrease in viable cells after 72 hrs by trypan blue exclusion assay; assay type: functional, cell-based; details: A549, 72 h
Summary of the method: (§3)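 A549 cells (RPMI 1640, 10% FBS) were plated at 1.7 × 10^4 per well in 12-well plates, adhered overnight, and dosed from 100X DMSO stocks (final 1% DMSO). Floating and trypsinized cells were pooled, mixed 1:1 with 0.04% trypan blue and viable cells counted. Counts were expressed as percent of control per time point; EC50 is the concentration giving a 50% decrease in cell number.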

A549 [5] = test: Cell cycle arrest in human A549 cells assessed as accumulation of cells in G1 phase at 3 uM after 72 hrs measured using propidium iodide staining by FACS analysis; assay type: functional, cell-based
Summary of the method: (§4)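 A549 cells were plated at 6.7 × 10^4 per well in 6-well plates and dosed at 0, 3 or 10 μM for 72 h (final 1% DMSO). Cells were fixed in cold 70% ethanol, then stained with 10 μg/mL propidium iodide plus RNase A for 30 min at 37°C.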

A549 [6] = test: Antiproliferative activity against human A549 cells after 24 hrs by MTS assay; assay type: functional, cell-based; details: A549, 24 h; summary of the method: as §2
A549 [7] = test: Anticancer activity against human A549 cells assessed as growth inhibition at 10 to 300 uM for 72 hrs followed by 48 hrs incubation after compound wash out; assay type: functional, cell-based
Summary of the method: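 A549 cells exposed to 10, 30, 100 and 300 μM for 72 h, then washed to remove drug and given fresh drug-free medium; regrowth was checked after a further 48 h.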

A549 [8] = test: Antiproliferative activity against human A549 cells after 72 hrs by MTS assay; assay type: functional, cell-based; details: A549, 72 h; summary of the method: as §2
A549 [9] = test: Cell cycle arrest in human A549 cells assessed as accumulation of cells in G1 phase at 10 uM after 72 hrs measured using propidium iodide staining by FACS analysis; assay type: functional, cell-based; summary of the method: as §4
A549 [10] = test: Cell cycle arrest in human A549 cells assessed as accumulation of cells in G1 phase at 3 uM after 72 hrs measured using propidium iodide staining by FACS analysis in presence of nocodazole; assay type: functional, cell-based
A549 [11] = test: Anticancer activity in human A549 cells assessed as decrease in viable cells after 24 hrs by trypan blue exclusion assay; assay type: functional; summary of the method: as §3
A549 [12] = test: Ratio of EC50 for human A549 cells after 48 hrs by trypan blue exclusion assay to IC50 for human A549 cells after 48 hrs by MTS assay; assay type: functional
A549 [13] = test: Anticancer activity against human A549 cells assessed as reduction in cell viability after 72 hrs by crystal voilet staining; assay type: functional, cell-based
Summary of the method: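 A549 cells were plated at 1.7 × 10^4 per well in 6-well plates and dosed from 100X DMSO stocks (final 1% DMSO). After 72 h cells were washed twice with PBS, stained 5–15 min with 0.5% crystal violet in 95% EtOH, rinsed with cold water and air-dried.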

A549 [14] = test: Anticancer activity in human A549 cells assessed as decrease in viable cells after 48 hrs by trypan blue exclusion assay; assay type: functional, cell-based; details: A549, 48 h; summary of the method: as §3
A549 [15] = test: Anticancer activity against human A549 cells assessed as growth inhibition up to 1 mM by MTS assay; assay type: functional, cell-based
Summary of the method: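 A549 cells, plated at 1.5 × 10^3 per well and left to adhere overnight, treated for 24, 48 or 72 h with compounds serially diluted in DMSO (1% DMSO final). MTS dye was added for 40 min to 2 h and absorbance read at 490 nm. Values were expressed as percent of vehicle control; IC50 was taken from nonlinear dose-response fitting.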

A549 [16] = test: Drug uptake in human A549 cells assessed per 10^4 cells at 10 uM after 8 hrs by LC/MS/MS analysis; assay type: ADME, cell-based; details: a549, 8 h
Summary of the method: (§5)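 A549 cells were plated at 1.3 × 10^5 per well in 6-well plates and treated at 0, 10 or 30 μM for 8 h. Cells were washed, trypsinized and counted by trypan blue, and pellets were frozen. Lysates in acetonitrile with temazepam internal standard were analysed by LC-MS-MS on a C18 column (isocratic acetonitrile/water 60:40, 0.1% formic acid). Results are reported as ng/10^4 cells.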

A549 [17] = test: Prodrug conversion in human A549 cells assessed as intracellular formation of methylenebis(hydrogen phosphonate) at 10 to 30 uM after 8 hrs using MTBSTFA by LC/MS/MS analysis; assay type: ADME, cell-based; details: a549, 8 h; summary of the method: as §1
A549 [18] = test: Drug uptake in human A549 cells assessed per 10^4 cells at 30 uM after 8 hrs by LC/MS/MS analysis; assay type: ADME, cell-based; details: a549, 8 h; summary of the method: as §5
A549 [19] = test: Drug uptake in human A549 cells after 8 hrs by LC/MS/MS analysis; assay type: ADME, cell-based; details: a549, 8 h; summary of the method: as §5

For `O=P(O)(O)CP(=O)(O)O` [MEDRONIC ACID], the Drug uptake (A549 [1]) was “Active”.

With `COC(=O)Nc1nc2cc(C(=O)c3cccs3)ccc2[nH]1` the Activity (A549 [2]) was “Active”.

`CN(CCCCCl)P(=O)(OCc1ccc([N+](=O)[O-])cc1)C(Cl)(Cl)P(=O)(OCc1ccc([N+](=O)[O-])cc1)N(C)CCCCCl` (stereo unspecified) was tested, and the IC50 (A549 [3]) was 5.2 µM, the EC50 (A549 [4]) was 16 µM and the Activity (A549 [5]) was “Active”. For the same molecule, the IC50 (A549 [6]) was 7.6 µM, the “growth inhibition (GI)” value (A549 [7]) was “Active” and the IC50 (A549 [8]) was 4.4 µM. For the same molecule, the Activity (A549 [9]) was “Active”, the Activity (A549 [10]) was “Active” and the Activity (A549 [11]) was 57%. The “Ratio IC50” value (A549 [12]) was 3.6, the Activity (A549 [13]) was “Active” and the EC50 (A549 [14]) was 19 µM.

With `O=P(O)(O)C(Cl)(Cl)P(=O)(O)O` the “growth inhibition (GI)” value (A549 [15]) was “inactive”.

`CN(CCCCCl)P(=O)(CP(=O)(OCc1ccc([N+](=O)[O-])cc1)N(C)CCCCCl)OCc1ccc([N+](=O)[O-])cc1` (stereo unspecified) gave an IC50 (A549 [3]) of 15 µM, an EC50 (A549 [4]) of 25 µM and an IC50 (A549 [6]) of 17 µM. It also gave an IC50 (A549 [8]) of 13 µM, an Activity (A549 [11]) of less than 50% and a Drug uptake (A549 [16]) of 68.6 ng. For the same molecule, the “Ratio IC50” value (A549 [12]) was 1.6, the Activity (A549 [17]) was “Active” and the EC50 (A549 [14]) was 24 µM. For the same molecule, the Drug uptake (A549 [18]) was 169.3 ng and the Drug uptake (A549 [19]) was “Dose-dependent effect”.

— ChEMBL document CHEMBL1828611, “Bisphosphonamidate clodronate prodrug exhibits potent anticancer activity in non-small-cell lung cancer cells” (J Med Chem, 2011)
